32 substances from ChEMBL document CHEMBL1142683, “Multivariate design, synthesis, and biological evaluation of peptide inhibitors of FimC/FimH protein-protein interactions in uropathogenic Escherichia coli” (J Med Chem, 2005) can be followed below.

Test [1] has as its system Escherichia coli. Kind of test: Inhibition of FimC/FimH pilus assembly complex formation in Escherichia coli at 10 uM. The essentials: (§1)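 Competitive ELISA: FimC chaperone coated overnight at 4 °C in PBS pH 7.4, blocked with 3% BSA-PBS 1 h RT. Peptide in DMSO (0.5, 2.5 or 10 nmol; 10, 50, 200 µM) plus FimH (1 pmol, in 3 M urea/MES pH 6.8) 45 min RT. Bound FimH detected with mouse anti-FimH, then alkaline phosphatase anti-mouse IgG, p-nitrophenyl phosphate 1 h dark; A405. DMSO positive control. % inhibition, mean of four replicates.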

Test [2] has as its system Escherichia coli. Kind of test: Inhibition of FimC/FimH pilus assembly complex formation in Escherichia coli at 50 uM. The essentials: as §1
The subject of test [3] is Escherichia coli. Kind of test: Inhibition of FimC/FimH pilus assembly complex formation in Escherichia coli at 200 uM. The method in brief: as §1

With H-NGLQGASIS-OH, the inhibition in the test on Escherichia coli [1] turned out to be 10%; with Escherichia coli [2], 19%; in the test on Escherichia coli [3] it was 24%.

With H-NTGALDSIS-OH, the inhibition in the test on Escherichia coli [1] turned out to be 2%; in the test on Escherichia coli [2], 11%; with Escherichia coli [3], 15%.

For the substance H-NTLQLAIIS-OH, the figures for the inhibition with Escherichia coli [1], in the test on Escherichia coli [2] and in the test on Escherichia coli [3] were 7%, 23% and 40%, respectively.

As to H-KFGDLASIS-OH, the inhibition was found to be 4% with Escherichia coli [1], 1% with Escherichia coli [2] and 7% in the test with Escherichia coli [3].

On to H-NGSDSHFIS-OH, for which the inhibition stood at 3% in the test with Escherichia coli [1], 19% in the test on Escherichia coli [2] and 12% with Escherichia coli [3].

On to H-ATSFGHWIS-OH, for which the inhibition in the test with Escherichia coli [1] is 12%; in the test on Escherichia coli [2] it was 9%; with Escherichia coli [3] it was 0%.

As to H-DSTITIRGY-OH, the inhibition was -1% with Escherichia coli [1], 14% with Escherichia coli [2] and 28% in the test with Escherichia coli [3].

For the substance H-TTFTSLSIS-OH, the inhibition in the test on Escherichia coli [1] was 19%; in the test with Escherichia coli [2], 35%; with Escherichia coli [3], 48%.

H-ADFFFHSIS-OH: the values for the inhibition with Escherichia coli [1], in the test on Escherichia coli [2] and in the test on Escherichia coli [3] were 2%, 16% and 26%, respectively.

As to H-TVLDFDFIS-OH, the inhibition in the test with Escherichia coli [1] was determined as 3%; in the test on Escherichia coli [2] it was 6%; in the test with Escherichia coli [3] it was 5%.

Turning to H-NFFAGHFIS-OH, the inhibition in the test with Escherichia coli [1] was -1%; with Escherichia coli [2], 0%; in the test with Escherichia coli [3], 1%.

As for H-AGGTGTFIS-OH, the figures for the inhibition with Escherichia coli [1], in the test on Escherichia coli [2] and in the test on Escherichia coli [3] were -3%, -1% and -2%, respectively.

For H-AVLASAWIS-OH, the figures for the inhibition in the test with Escherichia coli [1], in the test with Escherichia coli [2] and in the test on Escherichia coli [3] were 0%, 8% and 18%, respectively.

Regarding H-KKLKLHFIS-OH, the results for the inhibition in the test on Escherichia coli [1], in the test with Escherichia coli [2] and in the test on Escherichia coli [3] were 8%, 22% and 39%, respectively.

In the case of H-NDLKGLFIS-OH, the inhibition was 10% with Escherichia coli [1], 12% with Escherichia coli [2] and 14% in the test on Escherichia coli [3].

Take H-KVSFGLFIS-OH: the results for the inhibition in the test on Escherichia coli [1], in the test on Escherichia coli [2] and in the test on Escherichia coli [3] were 20%, 17% and 29%, respectively.

With H-KGFQLDLIS-OH, the figures for the inhibition in the test on Escherichia coli [1], in the test on Escherichia coli [2] and in the test with Escherichia coli [3] were -7%, 9% and 8%, respectively.

As for H-LTFDGTWIS-OH, the inhibition in the test on Escherichia coli [1] was 0%; with Escherichia coli [2], 7%; in the test on Escherichia coli [3], 10%.

H-LGSAFLFIS-OH: the inhibition in the test with Escherichia coli [1] was 19%; in the test with Escherichia coli [2] it was 29%; with Escherichia coli [3], 40%.

On to H-LVGKSHLIS-OH, for which the inhibition is 1% in the test with Escherichia coli [1], 0% in the test on Escherichia coli [2] and 5% in the test with Escherichia coli [3].

Take H-AFSKSDFIS-OH: the figures for the inhibition in the test with Escherichia coli [1], with Escherichia coli [2] and in the test with Escherichia coli [3] were -5%, -9% and -6%, respectively.

In the case of H-AKGDLLLIS-OH, the values for the inhibition with Escherichia coli [1], in the test with Escherichia coli [2] and in the test with Escherichia coli [3] were 3%, 13% and 14%, respectively.

In the case of H-NTLQLALIS-OH, the inhibition in the test with Escherichia coli [1] was determined as 18%; in the test with Escherichia coli [2], 32%; in the test with Escherichia coli [3], 50%.

Turning to H-KDLASTLIS-OH, the figures for the inhibition with Escherichia coli [1], with Escherichia coli [2] and in the test on Escherichia coli [3] were 16%, 11% and 3%, respectively.

With H-TDGQLLWIS-OH, the values for the inhibition in the test with Escherichia coli [1], with Escherichia coli [2] and in the test on Escherichia coli [3] were -8%, 1% and 4%, respectively.

As for H-NVSTLHLIS-OH, the values for the inhibition with Escherichia coli [1], with Escherichia coli [2] and in the test with Escherichia coli [3] were 18%, 30% and 44%, respectively.

Consider H-LDSTLAFIS-OH, for which the inhibition in the test on Escherichia coli [1] was 10%; in the test on Escherichia coli [2], 25%; in the test on Escherichia coli [3], 37%.

Regarding H-NGFKFTWIS-OH, the inhibition is 2% with Escherichia coli [1], -3% in the test with Escherichia coli [2] and 2% with Escherichia coli [3].

Consider H-TGGAGALIS-OH, for which the inhibition with Escherichia coli [2] was 17%; in the test with Escherichia coli [3], 3%.

Regarding H-NKGTSDWIS-OH, the inhibition in the test on Escherichia coli [1] turned out to be 3%; in the test on Escherichia coli [2], 8%; in the test with Escherichia coli [3], 10%.

For H-NTGQFAFIS-OH, the inhibition in the test on Escherichia coli [1] worked out at 17%; in the test with Escherichia coli [2] it was 7%; in the test on Escherichia coli [3] it was 4%.

As to H-GGTVHFKGG-OH, the inhibition with Escherichia coli [1] was -3%; in the test with Escherichia coli [2] it was 1%; in the test with Escherichia coli [3], 3%.

The inhibition is the relative decrease from the control value, in per cent.
